# Measured values reported in ChEMBL document CHEMBL4699498 (J Med Chem, 2020).
# Active and inactive are the calls of the source. The calls are words filed in the database; no cut-off is given here.
# Target: von Hippel-Lindau disease tumor suppressor/Poly [ADP-ribose] polymerase 1 (Homo sapiens) (UniProt P09874+P40337)
# Assay: Protac activity at VHL/PARP1 in human MDA-MB-436 cells assessed as reduction in PARP1 protein level at 1 uM incubated for 24 hrs by western blot analysis
# Type: cell-based
# Settings: not given
# von Hippel-Lindau disease tumor suppressor/Poly [ADP-ribose] polymerase 1 (Homo sapiens), sequence (P09874 whole entry, looked up): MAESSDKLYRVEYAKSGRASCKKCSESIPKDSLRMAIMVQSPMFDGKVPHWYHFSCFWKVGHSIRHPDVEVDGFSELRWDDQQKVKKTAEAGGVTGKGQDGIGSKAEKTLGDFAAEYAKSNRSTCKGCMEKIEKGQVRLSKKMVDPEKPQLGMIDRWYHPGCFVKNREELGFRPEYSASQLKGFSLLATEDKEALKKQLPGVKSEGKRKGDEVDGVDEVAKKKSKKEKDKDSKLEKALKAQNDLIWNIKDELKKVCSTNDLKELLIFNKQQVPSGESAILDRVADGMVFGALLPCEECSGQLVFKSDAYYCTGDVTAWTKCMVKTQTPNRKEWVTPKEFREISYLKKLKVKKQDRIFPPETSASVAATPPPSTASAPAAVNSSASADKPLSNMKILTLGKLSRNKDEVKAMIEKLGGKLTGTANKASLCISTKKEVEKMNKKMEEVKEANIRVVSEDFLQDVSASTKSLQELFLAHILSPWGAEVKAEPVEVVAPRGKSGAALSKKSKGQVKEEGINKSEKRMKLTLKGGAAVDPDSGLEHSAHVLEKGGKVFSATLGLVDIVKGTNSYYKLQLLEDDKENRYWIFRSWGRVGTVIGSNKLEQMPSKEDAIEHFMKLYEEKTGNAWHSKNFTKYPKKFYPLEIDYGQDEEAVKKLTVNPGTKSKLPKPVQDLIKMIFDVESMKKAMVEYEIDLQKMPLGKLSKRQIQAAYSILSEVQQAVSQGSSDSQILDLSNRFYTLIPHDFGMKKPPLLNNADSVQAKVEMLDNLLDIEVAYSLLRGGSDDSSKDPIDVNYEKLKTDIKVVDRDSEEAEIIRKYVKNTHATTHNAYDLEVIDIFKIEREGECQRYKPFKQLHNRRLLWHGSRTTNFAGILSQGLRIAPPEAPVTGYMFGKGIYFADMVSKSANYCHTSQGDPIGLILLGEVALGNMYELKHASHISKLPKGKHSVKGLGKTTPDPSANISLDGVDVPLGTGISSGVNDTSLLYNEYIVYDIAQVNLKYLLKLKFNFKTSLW
# von Hippel-Lindau disease tumor suppressor/Poly [ADP-ribose] polymerase 1 (Homo sapiens), sequence (P40337 whole entry, looked up): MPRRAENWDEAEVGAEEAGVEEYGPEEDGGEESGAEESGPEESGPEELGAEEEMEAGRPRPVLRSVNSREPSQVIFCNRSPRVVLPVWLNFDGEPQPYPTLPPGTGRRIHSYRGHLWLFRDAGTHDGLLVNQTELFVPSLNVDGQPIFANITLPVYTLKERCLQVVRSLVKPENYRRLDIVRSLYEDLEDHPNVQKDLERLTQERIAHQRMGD
row,Activity,Compound
1,inactive,Cc1ncsc1-c1ccc(CNC(=O)[C@@H]2C[C@@H](O)CN2C(=O)[C@@H](NC(=O)CCCCCNC(=O)CCCCCCCCCCC(=O)N2CCN(C(=O)c3cc(Cc4n[nH]c(=O)c5ccccc45)ccc3F)CC2)C(C)(C)C)cc1

# Tested on: CAPAN-1
# Assay: Antiproliferative activity against human CAPAN-1 cells assessed as cell growth inhibition incubated for 13 days by CCK-8 assay
# Type: functional, cell-based
# Settings: CAPAN-1, 312 h
# Procedure, shortened: (§1)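 Cells were sub-cultured at least twice and seeded for 24 h before dosing. Compounds came from 10 mM DMSO stocks, given as 10 points of 3-fold serial dilution starting at 10-20 μM. Incubation was about 7 days (Capan-1 13 days) at 37 °C, 5% CO2. Read-out was CCK-8 absorbance at 450 nm, as % growth versus DMSO wells (duplicate wells). IC50 was fitted by nonlinear regression; three independent experiments.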
row,Compound,IC50 [nM]
1,O=C(CCCCCCC(=O)N1CCN(C(=O)c2cc(Cc3n[nH]c(=O)c4ccccc34)ccc2F)CC1)NCCNc1cccc2c1C(=O)N(C1CCC(=O)NC1=O)C2=O (stereo not given),4100
2,O=C(CCCCCNC(=O)COc1cccc2c1C(=O)N(C1CCC(=O)NC1=O)C2=O)NCCCCCC(=O)N1CCN(C(=O)c2cc(Cc3n[nH]c(=O)c4ccccc34)ccc2F)CC1 (stereo not given),1500
3,O=C(CCCCCNC(=O)COc1cccc2c1C(=O)N(C1CCC(=O)NC1=O)C2=O)NCCCC(=O)N1CCN(C(=O)c2cc(Cc3n[nH]c(=O)c4ccccc34)ccc2F)CC1 (stereo not given),8700
4,O=C(CCCCCCCCC(=O)N1CCN(C(=O)c2cc(Cc3n[nH]c(=O)c4ccccc34)ccc2F)CC1)NCCNc1cccc2c1C(=O)N(C1CCC(=O)NC1=O)C2=O (stereo not given),495
5,O=C(COc1cccc2c1C(=O)N(C1CCC(=O)NC1=O)C2=O)NCCCC(=O)N1CCN(C(=O)c2cc(Cc3n[nH]c(=O)c4ccccc34)ccc2F)CC1 (stereo not given),> 10000
6,O=C(CCCNC(=O)COc1cccc2c1C(=O)N(C1CCC(=O)NC1=O)C2=O)NCCCC(=O)N1CCN(C(=O)c2cc(Cc3n[nH]c(=O)c4ccccc34)ccc2F)CC1 (stereo not given),> 10000
7,Cc1ncsc1-c1ccc(CNC(=O)[C@@H]2C[C@@H](O)CN2C(=O)[C@@H](NC(=O)CCCCCNC(=O)CCCCCCCCCCC(=O)N2CCN(C(=O)c3cc(Cc4n[nH]c(=O)c5ccccc45)ccc3F)CC2)C(C)(C)C)cc1,170

# Tested on: MDA-MB-436
# Assay: Antiproliferative activity against human MDA-MB-436 cells assessed as cell growth inhibition incubated for 7 days by CCK-8 assay
# Type: functional, cell-based
# Settings: MDA-MB-436, 168 h
# Procedure, shortened: as §1
row,Compound,IC50 [nM]
1,O=C(CCCCCNC(=O)COc1cccc2c1C(=O)N(C1CCC(=O)NC1=O)C2=O)NCCCCCC(=O)N1CCN(C(=O)c2cc(Cc3n[nH]c(=O)c4ccccc34)ccc2F)CC1 (stereo not given),950
2,O=C(COc1cccc2c1C(=O)N(C1CCC(=O)NC1=O)C2=O)NCCCC(=O)N1CCN(C(=O)c2cc(Cc3n[nH]c(=O)c4ccccc34)ccc2F)CC1 (stereo not given),> 10000
3,Cc1ncsc1-c1ccc(CNC(=O)[C@@H]2C[C@@H](O)CN2C(=O)[C@@H](NC(=O)CCCCCNC(=O)CCCCCCCCCCC(=O)N2CCN(C(=O)c3cc(Cc4n[nH]c(=O)c5ccccc45)ccc3F)CC2)C(C)(C)C)cc1,120

# The remaining molecules from weak to strong by IC50, led by results:
row,IC50 [nM],Compound
1,5300,O=C(CCCNC(=O)COc1cccc2c1C(=O)N(C1CCC(=O)NC1=O)C2=O)NCCCC(=O)N1CCN(C(=O)c2cc(Cc3n[nH]c(=O)c4ccccc34)ccc2F)CC1 (stereo not given)
2,1900,O=C(CCCCCNC(=O)COc1cccc2c1C(=O)N(C1CCC(=O)NC1=O)C2=O)NCCCC(=O)N1CCN(C(=O)c2cc(Cc3n[nH]c(=O)c4ccccc34)ccc2F)CC1 (stereo not given)
3,830,O=C(CCCCCCC(=O)N1CCN(C(=O)c2cc(Cc3n[nH]c(=O)c4ccccc34)ccc2F)CC1)NCCNc1cccc2c1C(=O)N(C1CCC(=O)NC1=O)C2=O (stereo not given)
4,123,O=C(CCCCCCCCC(=O)N1CCN(C(=O)c2cc(Cc3n[nH]c(=O)c4ccccc34)ccc2F)CC1)NCCNc1cccc2c1C(=O)N(C1CCC(=O)NC1=O)C2=O (stereo not given)
